Measured values published in ChEMBL document CHEMBL4346672, “Antimicrobial and KPC/AmpC inhibitory activity of functionalized benzosiloxaboroles” (Eur J Med Chem, 2019).
The source made the active and inactive calls. No cut-off for these calls is given here.

Key:
[1] = system: Staphylococcus aureus; experiment: Antibacterial activity against Staphylococcus aureus ATCC 6538P assessed as diameter of zone inhibition measured after 18 hrs by CLSI disc diffusion method; format: functional
In short: (§1)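 Disc diffusion on Mueller-Hinton II agar. Compounds dissolved in DMSO. Strains stored at -80 °C and subcultured twice on tryptic soy agar before testing. Inhibition zones read after 35 °C, 18 h.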

[2] = Dissociation constant, pKa1 of compound in 0.1 M NaOH by potentiometric analysis; format: physicochemical
[3] = system: Candida albicans; experiment: Antifungal activity against Candida albicans ATCC 90028 assessed as diameter of zone inhibition incubated for 24 hrs by CLSI disc diffusion method; format: functional
In short: (§2)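 Yeast disc diffusion on Mueller-Hinton agar supplemented with 2% glucose and 0.5 mg/L methylene blue. Compounds in DMSO. Yeasts subcultured on Sabouraud dextrose agar before testing. Zones read after 35 °C, 24 h.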

[4] = system: Candida parapsilosis; experiment: Antifungal activity against Candida parapsilosis ATCC 22019 assessed as diameter of zone inhibition incubated for 24 hrs by CLSI disc diffusion method; format: functional; in short: as §2
[5] = system: Candida tropicalis; experiment: Antifungal activity against Candida tropicalis IBA 171 assessed as diameter of zone inhibition incubated for 24 hrs by CLSI disc diffusion method; format: functional; in short: as §2
[6] = system: Meyerozyma guilliermondii; experiment: Antifungal activity against Candida guilliermondii IBA 155 assessed as diameter of zone inhibition incubated for 24 hrs by CLSI disc diffusion method; format: functional; in short: as §2
[7] = system: Pichia kudriavzevii; experiment: Antifungal activity against Candida krusei ATCC 6258 assessed as diameter of zone inhibition incubated for 24 hrs by CLSI disc diffusion method; format: functional; in short: as §2
[8] = system: Saccharomyces cerevisiae; experiment: Antifungal activity against Saccharomyces cerevisiae ATCC 9763 diameter of zone inhibition incubated for 24 hrs by CLSI disc diffusion method; format: functional
In short: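 Disc-diffusion run on Mueller-Hinton II agar with 2% glucose and 0.5 mg/L methylene blue, using compounds in DMSO. Yeast was precultured on Sabouraud dextrose agar (24–48 h, 30 °C). Zones read after 24 h at 35 °C.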

[9] = system: Staphylococcus epidermidis; experiment: Antibacterial activity against Staphylococcus epidermidis ATCC 12228 assessed as diameter of zone inhibition measured after 18 hrs by CLSI disc diffusion method; format: functional; in short: as §1
[10] = system: Enterococcus faecalis; experiment: Antibacterial activity against Enterococcus faecalis ATCC 29212 assessed as diameter of zone inhibition measured after 18 hrs by CLSI disc diffusion method; format: functional; in short: as §1
[11] = system: Enterococcus faecium; experiment: Antibacterial activity against Enterococcus faecium ATCC 6057 assessed as diameter of zone inhibition measured after 18 hrs by CLSI disc diffusion method; format: functional; in short: as §1
[12] = system: Bacillus subtilis; experiment: Antibacterial activity against Bacillus subtilis ATCC 6633 assessed as diameter of zone inhibition measured after 18 hrs by CLSI disc diffusion method; format: functional; in short: as §1
[13] = system: Escherichia coli; experiment: Antibacterial activity against Escherichia coli ATCC 25922 assessed as diameter of zone inhibition measured after 18 hrs by CLSI disc diffusion method; format: functional; in short: as §1
[14] = system: Proteus mirabilis; experiment: Antibacterial activity against Proteus mirabilis ATCC 12453 assessed as diameter of zone inhibition measured after 18 hrs by CLSI disc diffusion method; format: functional; in short: as §1
[15] = system: Enterobacter cloacae; experiment: Antibacterial activity against Enterobacter cloacae DSM 6234 assessed as diameter of zone inhibition measured after 18 hrs by CLSI disc diffusion method; format: functional; in short: as §1
[16] = system: Pseudomonas aeruginosa; experiment: Antibacterial activity against Pseudomonas aeruginosa ATCC 27853 assessed as diameter of zone inhibition measured after 18 hrs by CLSI disc diffusion method; format: functional, organism-based; in short: as §1
[17] = system: Acinetobacter baumannii; experiment: Antibacterial activity against Acinetobacter baumannii ATCC 19606 assessed as diameter of zone inhibition measured after 18 hrs by CLSI disc diffusion method; format: functional; in short: as §1
[18] = system: Stenotrophomonas maltophilia; experiment: Antibacterial activity against Stenotrophomonas maltophilia ATCC 13637 assessed as diameter of zone inhibition measured after 18 hrs by CLSI disc diffusion method; format: functional; in short: as §1
[19] = system: Burkholderia cepacia; experiment: Antibacterial activity against Burkholderia cepacia ATCC 25416 assessed as diameter of zone inhibition measured after 18 hrs by CLSI disc diffusion method; format: functional; in short: as §1
[20] = system: Bordetella bronchiseptica; experiment: Antibacterial activity against Bordetella bronchiseptica ATCC 4617 assessed as diameter of zone inhibition measured after 18 hrs by CLSI disc diffusion method; format: functional; in short: as §1
[21] = system: Klebsiella pneumoniae; settings: ATCC 13883
[22] = system: Serratia marcescens; settings: ATCC 13880

C[Si]1(C)OB(O)c2cccc(Cl)c21
diameter of the inhibition zone (DIZ) [1]: 34 mm | pKa [2]: 6.5 | diameter of the inhibition zone (DIZ) [3]: 17 mm | diameter of the inhibition zone (DIZ) [4]: 12 mm | diameter of the inhibition zone (DIZ) [5]: 12 mm | diameter of the inhibition zone (DIZ) [6]: 25 mm | diameter of the inhibition zone (DIZ) [7]: 17 mm | diameter of the inhibition zone (DIZ) [8]: 30 mm | diameter of the inhibition zone (DIZ) [9]: 33 mm | diameter of the inhibition zone (DIZ) [10]: 15 mm | diameter of the inhibition zone (DIZ) [11]: 20 mm | diameter of the inhibition zone (DIZ) [12]: 32 mm | diameter of the inhibition zone (DIZ) [13]: inactive | diameter of the inhibition zone (DIZ) [14]: 19 mm | diameter of the inhibition zone (DIZ) [15]: inactive | diameter of the inhibition zone (DIZ) [16]: inactive | diameter of the inhibition zone (DIZ) [17]: inactive | diameter of the inhibition zone (DIZ) [18]: 13 mm | diameter of the inhibition zone (DIZ) [19]: inactive | diameter of the inhibition zone (DIZ) [20]: inactive | DIZ [21]: inactive | DIZ [22]: inactive

C[Si]1(C)OB(O)c2cccc(Br)c21
diameter of the inhibition zone (DIZ) [1]: 35 mm | pKa [2]: 6.5 | diameter of the inhibition zone (DIZ) [3]: 17 mm | diameter of the inhibition zone (DIZ) [4]: 12 mm | diameter of the inhibition zone (DIZ) [5]: 14 mm | diameter of the inhibition zone (DIZ) [6]: 25 mm | diameter of the inhibition zone (DIZ) [7]: 24 mm | diameter of the inhibition zone (DIZ) [8]: 30 mm | diameter of the inhibition zone (DIZ) [9]: 30 mm | diameter of the inhibition zone (DIZ) [10]: 16 mm | diameter of the inhibition zone (DIZ) [11]: 24 mm | diameter of the inhibition zone (DIZ) [12]: 30 mm | diameter of the inhibition zone (DIZ) [13]: inactive | diameter of the inhibition zone (DIZ) [14]: 15 mm | diameter of the inhibition zone (DIZ) [15]: inactive | diameter of the inhibition zone (DIZ) [16]: inactive | diameter of the inhibition zone (DIZ) [17]: inactive | diameter of the inhibition zone (DIZ) [18]: 13 mm | diameter of the inhibition zone (DIZ) [19]: inactive | diameter of the inhibition zone (DIZ) [20]: inactive | DIZ [21]: inactive | DIZ [22]: inactive
